Measured values as given in ChEMBL document CHEMBL2375359, “Synthesis and antibacterial evaluation of novel pleuromutilin derivatives” (2013).
≈ marks a conversion by molar mass, not a printed value.

Tests used:
Type in all cases: functional
[1] = test system: Staphylococcus epidermidis; assay: Antibacterial activity against methicillin-resistant Staphylococcus epidermidis at 80 ug/ml after 24 hrs by Oxford cup assay; conditions: read-out: IZ
Method in brief: (§1)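 Oxford cup diffusion: clinical isolate inoculum in 0.9% saline set by McFarland standard, spread evenly on nutrient agar. Cups placed equidistant on the surface and filled with compound solutions prepared as for the agar dilution test, at several concentrations. Inhibition zone measured after 24 h at 37 °C.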

[2] = test system: Staphylococcus epidermidis; assay: Antibacterial activity against methicillin-resistant Staphylococcus epidermidis at 320 ug/ml after 24 hrs by Oxford cup assay; conditions: read-out: IZ; method in brief: as §1
[3] = test system: Escherichia coli; assay: Antibacterial activity against Escherichia coli after 48 hrs by agar dilution method
Method in brief: (§2)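 Agar dilution per NCCLS on clinical isolates. 2-fold serial dilutions of compound (2 mL) mixed into 18 mL hot Mueller-Hinton agar. Inoculum from blood slants, adjusted to approx. 10⁵–10⁶ cfu/mL in sterile 0.90% NaCl, then spotted onto the plates. Incubated 36.5 °C, 48 h. MIC is the lowest concentration giving complete growth inhibition. Run in triplicate at pH 7.40.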

[4] = test system: Escherichia coli; assay: Antibacterial activity against Escherichia coli at 320 ug/ml after 24 hrs by Oxford cup assay; conditions: read-out: IZ
Method in brief: (§3)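 Oxford cup diffusion with clinical isolates. Inoculum made in 0.9% saline to a McFarland standard and spread evenly on nutrient agar. Compound solutions, prepared as for the agar dilution test, were added at the stated concentration to Oxford cups set equidistant on the agar surface. Inhibition zones were measured after 24 h at 37 °C.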

[5] = test system: Streptococcus agalactiae; assay: Antibacterial activity against Streptococcus agalactiae at 160 ug/ml after 24 hrs by Oxford cup assay; conditions: read-out: IZ; method in brief: as §3
[6] = test system: Staphylococcus aureus; assay: Antibacterial activity against methicillin-resistant Staphylococcus aureus at 320 ug/ml after 24 hrs by Oxford cup assay; conditions: read-out: IZ; method in brief: as §1
[7] = test system: Escherichia coli; assay: Antibacterial activity against Escherichia coli at 80 ug/ml after 24 hrs by Oxford cup assay; conditions: read-out: IZ; method in brief: as §3
[8] = test system: Staphylococcus aureus; assay: Antibacterial activity against methicillin-resistant Staphylococcus aureus at 80 ug/ml after 24 hrs by Oxford cup assay; conditions: read-out: IZ; method in brief: as §1
[9] = test system: Staphylococcus epidermidis; assay: Antibacterial activity against methicillin-resistant Staphylococcus epidermidis after 48 hrs by agar dilution method
Method in brief: (§4)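 Agar dilution per NCCLS: 2-fold serial dilutions incorporated into hot Mueller-Hinton agar. Clinical isolates grown from blood slants, suspended in sterile 0.90% NaCl to about 10⁵–10⁶ cfu/mL, spotted onto plates. Incubation 36.5 °C, 48 h. MIC taken as the lowest concentration giving complete growth inhibition. Run in triplicate at pH 7.40.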

[10] = test system: Streptococcus agalactiae; assay: Antibacterial activity against Streptococcus agalactiae at 320 ug/ml after 24 hrs by Oxford cup assay; conditions: read-out: IZ; method in brief: as §3
[11] = test system: Streptococcus agalactiae; assay: Antibacterial activity against Streptococcus agalactiae at 80 ug/ml after 24 hrs by Oxford cup assay; conditions: read-out: IZ; method in brief: as §3
[12] = test system: Escherichia coli; assay: Antibacterial activity against Escherichia coli at 160 ug/ml after 24 hrs by Oxford cup assay; conditions: read-out: IZ; method in brief: as §3
[13] = test system: Staphylococcus aureus; assay: Antibacterial activity against methicillin-resistant Staphylococcus aureus after 48 hrs by agar dilution method; method in brief: as §4
[14] = test system: Staphylococcus epidermidis; assay: Antibacterial activity against methicillin-resistant Staphylococcus epidermidis at 160 ug/ml after 24 hrs by Oxford cup assay; conditions: read-out: IZ; method in brief: as §1
[15] = test system: Staphylococcus aureus; assay: Antibacterial activity against methicillin-resistant Staphylococcus aureus at 160 ug/ml after 24 hrs by Oxford cup assay; conditions: read-out: IZ; method in brief: as §1
[16] = test system: Streptococcus agalactiae; assay: Antibacterial activity against Streptococcus agalactiae after 48 hrs by agar dilution method; method in brief: as §2

SMILES	zone of inhibition at 80 µg/mL [1]	zone of inhibition at 320 µg/mL [2]	MIC [3]	zone of inhibition at 320 µg/mL [4]	zone of inhibition at 160 µg/mL [5]	zone of inhibition at 320 µg/mL [6]	zone of inhibition at 80 µg/mL [7]	zone of inhibition at 80 µg/mL [8]	MIC [9]	zone of inhibition at 320 µg/mL [10]	zone of inhibition at 80 µg/mL [11]	zone of inhibition at 160 µg/mL [12]	MIC [13]	zone of inhibition at 160 µg/mL [14]	zone of inhibition at 160 µg/mL [15]	MIC [16]
C=C[C@]1(C)C[C@@H](OC(=O)CSC(C)(C)CNC(=O)c2ccccc2Cl)[C@]2(C)[C@H](C)CC[C@]3(CCC(=O)[C@H]32)[C@@H](C)[C@@H]1O	11.4 mm	13.4 mm	4 µg/mL (≈ 6.62 µM)	14.5 mm	11.2 mm	14.2 mm	11.3 mm	14.1 mm	1 µg/mL (≈ 1.65 µM)	10.8 mm	10.6 mm	11.9 mm	0.5 µg/mL (≈ 0.827 µM)	12.2 mm	12.2 mm	8 µg/mL (≈ 13.2 µM)
C=C[C@]1(C)C[C@@H](OC(=O)CSC(C)(C)CNC(=O)c2cccc(Cl)c2)[C@]2(C)[C@H](C)CC[C@]3(CCC(=O)[C@H]32)[C@@H](C)[C@@H]1O	9.45 mm	11.9 mm	8 µg/mL (≈ 13.2 µM)	15.7 mm	13.9 mm	13.5 mm	11.9 mm	11.9 mm	16 µg/mL (≈ 26.5 µM)	12.2 mm	10.4 mm	10.7 mm	8 µg/mL (≈ 13.2 µM)	10.6 mm	13.1 mm	32 µg/mL (≈ 53 µM)
C=C[C@]1(C)C[C@@H](OC(=O)CSC(C)(C)CNC(=O)c2ccc(Cl)cc2)[C@]2(C)[C@H](C)CC[C@]3(CCC(=O)[C@H]32)[C@@H](C)[C@@H]1O	8.72 mm	12.4 mm	2 µg/mL (≈ 3.31 µM)	12.6 mm	12.1 mm	14.6 mm	11.8 mm	11.8 mm	0.5 µg/mL (≈ 0.827 µM)	14 mm	10.8 mm	12.9 mm	1 µg/mL (≈ 1.65 µM)	12.7 mm	13.8 mm	4 µg/mL (≈ 6.62 µM)
C=C[C@]1(C)C[C@@H](OC(=O)CSC(C)(C)CNC(=O)c2ccccc2C)[C@]2(C)[C@H](C)CC[C@]3(CCC(=O)[C@H]32)[C@@H](C)[C@@H]1O	10.7 mm	13.8 mm	2 µg/mL (≈ 3.43 µM)	15 mm	10.9 mm	12.3 mm	12.1 mm	10.3 mm	16 µg/mL (≈ 27.4 µM)	12.4 mm	10 mm	13.7 mm	0.25 µg/mL (≈ 0.428 µM)	12.9 mm	11.8 mm	0.5 µg/mL (≈ 0.856 µM)
C=C[C@]1(C)C[C@@H](OC(=O)CSC(C)(C)CNC(=O)c2cccc(C)c2)[C@]2(C)[C@H](C)CC[C@]3(CCC(=O)[C@H]32)[C@@H](C)[C@@H]1O	9.9 mm	12.4 mm	8 µg/mL (≈ 13.7 µM)	15.5 mm	13 mm	13.1 mm	11.3 mm	11.2 mm	16 µg/mL (≈ 27.4 µM)	13.6 mm	13 mm	13.7 mm	1 µg/mL (≈ 1.71 µM)	10.8 mm	13.2 mm	2 µg/mL (≈ 3.43 µM)
C=C[C@]1(C)C[C@@H](OC(=O)CSC(C)(C)CNC(=O)c2ccc(C)cc2)[C@]2(C)[C@H](C)CC[C@]3(CCC(=O)[C@H]32)[C@@H](C)[C@@H]1O	10.9 mm	12.1 mm	4 µg/mL (≈ 6.85 µM)	16.6 mm	10.9 mm	12.6 mm	9.8 mm	10.4 mm	16 µg/mL (≈ 27.4 µM)	12.3 mm	9.82 mm	15.1 mm	0.25 µg/mL (≈ 0.428 µM)	10.3 mm	11.5 mm	0.5 µg/mL (≈ 0.856 µM)
C=C[C@]1(C)C[C@@H](OC(=O)CSC(C)(C)CNC(=O)c2ccccc2OC)[C@]2(C)[C@H](C)CC[C@]3(CCC(=O)[C@H]32)[C@@H](C)[C@@H]1O	10.8 mm	13.5 mm	4 µg/mL (≈ 6.67 µM)	17.4 mm	13 mm	12.4 mm	12.4 mm	9.5 mm	8 µg/mL (≈ 13.3 µM)	13.7 mm	11.8 mm	15.5 mm	0.25 µg/mL (≈ 0.417 µM)	12.5 mm	12.1 mm	2 µg/mL (≈ 3.33 µM)
C=C[C@]1(C)C[C@@H](OC(=O)CSC(C)(C)CNC(=O)c2cccc(OC)c2)[C@]2(C)[C@H](C)CC[C@]3(CCC(=O)[C@H]32)[C@@H](C)[C@@H]1O	11.4 mm	12.5 mm	8 µg/mL (≈ 13.3 µM)	14.3 mm	12.4 mm	12.8 mm	12.2 mm	11.8 mm	32 µg/mL (≈ 53.3 µM)	13.4 mm	12.6 mm	13.3 mm	2 µg/mL (≈ 3.33 µM)	11.7 mm	13 mm	4 µg/mL (≈ 6.67 µM)
C=C[C@]1(C)C[C@@H](OC(=O)CSC(C)(C)CNC(=O)c2ccc(OC)cc2)[C@]2(C)[C@H](C)CC[C@]3(CCC(=O)[C@H]32)[C@@H](C)[C@@H]1O	14.4 mm	18.3 mm	1 µg/mL (≈ 1.67 µM)	18.5 mm	15.9 mm	19.7 mm	15.7 mm	15.3 mm	2 µg/mL (≈ 3.33 µM)	16.6 mm	16 mm	17.1 mm	0.25 µg/mL (≈ 0.417 µM)	15.2 mm	18.4 mm	0.5 µg/mL (≈ 0.834 µM)
C=C[C@]1(C)C[C@@H](OC(=O)CSC(C)(C)CNC(=O)c2ccccc2N)[C@]2(C)[C@H](C)CC[C@]3(CCC(=O)[C@H]32)[C@@H](C)[C@@H]1O	15.3 mm	17.4 mm	2 µg/mL (≈ 3.42 µM)	13.8 mm	11.8 mm	19.6 mm	13.1 mm	16.6 mm	0.5 µg/mL (≈ 0.855 µM)	11.9 mm	12 mm	13.7 mm	1 µg/mL (≈ 1.71 µM)	16 mm	18.9 mm	0.5 µg/mL (≈ 0.855 µM)
C=C[C@]1(C)C[C@@H](OC(=O)CSC(C)(C)CNC(=O)c2cccc(N)c2)[C@]2(C)[C@H](C)CC[C@]3(CCC(=O)[C@H]32)[C@@H](C)[C@@H]1O	9.63 mm	11.2 mm	8 µg/mL (≈ 13.7 µM)	10.7 mm	9.8 mm	10.2 mm	9.94 mm	9.56 mm	1 µg/mL (≈ 1.71 µM)	9.66 mm	8.86 mm	12.5 mm	2 µg/mL (≈ 3.42 µM)	9.72 mm	10.8 mm	0.5 µg/mL (≈ 0.855 µM)
C=C[C@]1(C)C[C@@H](OC(=O)CSC(C)(C)CNC(=O)c2ccc(N)cc2)[C@]2(C)[C@H](C)CC[C@]3(CCC(=O)[C@H]32)[C@@H](C)[C@@H]1O	17.3 mm	17.9 mm	2 µg/mL (≈ 3.42 µM)	18.8 mm	11.6 mm	22.2 mm	18.1 mm	20.6 mm	0.5 µg/mL (≈ 0.855 µM)	11.4 mm	10.9 mm	17.8 mm	0.25 µg/mL (≈ 0.427 µM)	18.1 mm	21.6 mm	0.5 µg/mL (≈ 0.855 µM)
